The subject of data set [1] is Mus musculus. In words: Antiulcerogenic activity in DSS-induced acute ulcerative colitis C57BL/6J mouse model assessed as decrease in body weight at 150 mg/kg, po qd administered for 7 days (reference value: 23.96%). The class given is functional. Also noted: scale not given: the % may be the effect or the level left.
Data set [2] concerns Mus musculus. The data set can be described thus: Antiulcerogenic activity in DSS-induced acute ulcerative colitis C57BL/6J mouse model assessed as recovery of polar arrangement of IEC cells at 150 mg/kg, po qd administered for 7 days by microscopic analysis. The data set is classed as functional, organism-based. A digest of the protocol: (§1)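 Colitis induced by DSS in C57BL/6J mice. Agents given orally each day: test agents at 150 mg/kg as a suspension in 0.5% CMC-Na; sulfasalazine at 500 mg/kg. At study end, colon tissue was H&E stained and examined by light microscopy at ×100 for mucosal structure, epithelial cell arrangement, crypt damage, inflammatory infiltration and ulceration.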

The test system of data set [3] is Escherichia coli. The data set can be described thus: Antibacterial activity against clinical isolate of Escherichia coli after 24 hrs by twofold microdilution broth method. The data set is classed as functional. A digest of the protocol:
(§2)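 Clinical isolates grown in Mueller-Hinton broth at 37 °C; inoculum diluted in MHB to 10^6 CFU. Compounds from 20,000 µg/ml DMSO stocks, twofold serial dilution across ten wells, with medium-only and organism-only controls. Incubated 24 h in ambient air. MIC taken as the lowest concentration with no visible growth by eye. Three replicates.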

Data set [4] is described as follows: Induction of XBP1 promoter DNA activation in rat IEC-6 cells after 48 hrs by dual luciferase reporter gene assay. The class given is cell-based. The following applies: IEC-6, 48 h.
For data set [5], the system named is IEC-6. The data set can be described thus: Induction of XBP1 promoter DNA activation in rat IEC-6 cells at 10 uM after 48 hrs by dual luciferase reporter gene assay relative to control. The data set is classed as cell-based. For orientation: A reporter such as luciferase makes a cellular process visible.
The test system of data set [6] is Mus musculus. The data set can be described thus: Antiulcerogenic activity in DSS-induced acute ulcerative colitis C57BL/6J mouse model assessed as colon macroscopic damage index at 150 mg/kg, po qd administered for 7 days (reference value: 4.13 +/- 0.78). The class given is functional.
For data set [7], the system named is Staphylococcus aureus. The data set can be described thus: Antibacterial activity against clinical isolate of Staphylococcus aureus after 24 hrs by twofold microdilution broth method. The class given is functional. A digest of the protocol:
as §2
A general note: Dilution methods test growth across graded concentrations, often in twofold steps.

The test system of data set [8] is Mus musculus. The data set can be described thus: Antiulcerogenic activity in DSS-induced acute ulcerative colitis C57BL/6J mouse model assessed as regular arrangement of IEC cells at 150 mg/kg, po qd administered for 7 days by microscopic analysis. The data set is classed as functional, organism-based. The method in brief:
as §1

Data set [9] concerns Mus musculus. The data set can be described thus: Inhibition of DSS-induced acute ulcerative colitis C57BL/6J mouse model at 150 mg/kg, po qd administered for 7 days relative to control. The data set is classed as functional. As to conditions: 168 h.
Data set [10] concerns Mus musculus. In words: Antiulcerogenic activity in DSS-induced acute ulcerative colitis C57BL/6J mouse model assessed as colon contracture at 150 mg/kg, po qd administered for 7 days (reference value: 41.87%). The class given is functional.
Data set [11] can be described thus: Cytotoxicity against rat IEC-6 cells assessed as cell survival at 10 uM after 72 hrs by MTT assay relative to control. The data set is classed as cell-based. The following applies: read-out: Survival. The method in brief: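 IEC-6 intestinal epithelial cells were exposed to each compound at a fixed 10 µM for 72 h alongside an untreated blank control. Viability was read by MTT reduction and expressed as survival rate (SR). Compounds with SR between 70% and 100% were classed as noncytotoxic or hypocytotoxic.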
On the technique in general: Formazan colour is commonly taken as a measure of viable cells.

Data set [12] concerns Candida albicans. In words: Antifungal activity against Candida albicans CMCC (F) 98001 after 24 hrs by twofold microdilution broth method. The data set is classed as functional. The following applies: CMCC (F) 98001, 24 h. The method in brief: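 Strain CMCC(F) 98001 grown in Sabouraud dextrose broth at 25 °C; inoculum diluted in SDB to 10^6 CFU. Compounds from 20,000 µg/ml DMSO stocks, twofold serial dilution across ten wells, with medium-only and organism-only controls. Incubated 24 h. MIC read by eye as the lowest concentration with no visible growth. Three replicates.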

The subject of data set [13] is Mus musculus. The data set can be described thus: Antiulcerogenic activity in DSS-induced acute ulcerative colitis C57BL/6J mouse model assessed as colon macroscopic damage index at 500 mg/kg, po qd administered for 7 days (reference value: 4.13 +/- 0.78). The class given is functional.
The test system of data set [14] is Mus musculus. In words: Antiulcerogenic activity in DSS-induced acute ulcerative colitis C57BL/6J mouse model assessed as disappearance of inflammatory edema at 500 mg/kg, po qd administered for 7 days by microscopic analysis. The class given is functional, organism-based. A digest of the protocol: as §1
The subject of data set [15] is Mus musculus. In words: Antiulcerogenic activity in DSS-induced acute ulcerative colitis C57BL/6J mouse model assessed as colon contracture at 500 mg/kg, po qd administered for 7 days (reference value: 41.87%). The data set is classed as functional.
Data set [16] relates to Mus musculus. In words: Inhibition of DSS-induced acute ulcerative colitis C57BL/6J mouse model at 500 mg/kg, po qd administered for 7 days relative to control. The data set is classed as functional. The following applies: 168 h.
For data set [17], the system named is Mus musculus. In words: Antiulcerogenic activity in DSS-induced acute ulcerative colitis C57BL/6J mouse model assessed as decrease in body weight at 500 mg/kg, po qd administered for 7 days (reference value: 23.96%). The class given is functional. Set-up: scale not given: the % may be the effect or the level left.

Activity calls are given as the source filed them. The calls are words filed in the database; no cut-off is given here.

With `COc1cc2c(cc1OC)-c1c(C=O)c3ccc(OC)c(OC)c3c(=O)n1CC2`, the results for the Activity in data set [1] and in data set [10] were 5.92% and 29.24%, respectively. The result in data set [2] and in data set [8] was Active. The MIC in data set [3], in data set [7] and in data set [12] was > 250 mg/L throughout. Moreover, in data set [4], the EC50 (as a rule, the concentration that produces a half-maximal response) amounted to 0.135 µM. The fold change (FC) in data set [5] was found to be 1.41. The Activity_index in [6] stood at 2.25. The inhibition in vivo (usually the share of the control response that was lost under treatment) at 150 mg/kg in data set [9] was 63.2%. In addition, in [11], the viability at 72 h, 10 µM lay in the range of 70 to 100%.
As to `COc1cc2c(cc1OC)-c1c(C(=O)NCc3ccccc3)c3ccc(OC)c(OC)c3c(=O)n1CC2`, the MIC in [3], in [7] and in data set [12] was > 250 mg/L throughout. The EC50 in data set [4] was 0.834 µM. The compound also showed a fold change (FC) in [5] of 1.2. Moreover, the viability at 72 h, 10 µM in data set [11] lay within 70 to 100%.
With `O=C(O)c1cc(/N=N/c2ccc(S(=O)(=O)Nc3ccccn3)cc2)ccc1O` [SULFASALAZINE], in data set [13], the Activity_index was found to be 3.13. In addition, in [14], the outcome was Active. Also, the Activity is on record as 28.22% in data set [15] and 6.01% in data set [17]. The compound further had an inhibition in vivo at 500 mg/kg in [16] of 55.2%.

Values taken from ChEMBL document CHEMBL4219240, “Syntheses and structure-activity relationships on antibacterial and anti-ulcerative colitis properties of quaternary 13-substituted palmatines and 8-oxo-13-substituted dihydropalmatines” (Bioorg Med Chem, 2018).
